Assay outcomes from PubChem.
Compounds with a hit are over-represented: about 3.2% of the library has one in this group of screens.
NR2E3 ag-1 = NR2E3 agonists in two-hybrid cells, primary screen, cell-based, luminescence, CHO-S, Gal4-NCOR/VP16-NR2E3 | Photoreceptor-specific nuclear receptor (Homo sapiens), Q9Y5X4 | luciferase | inhibition of corepressor binding, % at 3.98 µM | 0.35% of 360,000 active;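 active means inhibition above the mean of all tested compounds plus 3 SD, cut at about 70% in these data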;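 further: 0% = DMSO with NR2E3 transfected cells and 100% = cells lacking NR2E3 construct; higher means lower luciferase signal from less NR2E3 corepressor binding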
Target sequence (Q9Y5X4 whole entry, looked up, the tested form may be a part): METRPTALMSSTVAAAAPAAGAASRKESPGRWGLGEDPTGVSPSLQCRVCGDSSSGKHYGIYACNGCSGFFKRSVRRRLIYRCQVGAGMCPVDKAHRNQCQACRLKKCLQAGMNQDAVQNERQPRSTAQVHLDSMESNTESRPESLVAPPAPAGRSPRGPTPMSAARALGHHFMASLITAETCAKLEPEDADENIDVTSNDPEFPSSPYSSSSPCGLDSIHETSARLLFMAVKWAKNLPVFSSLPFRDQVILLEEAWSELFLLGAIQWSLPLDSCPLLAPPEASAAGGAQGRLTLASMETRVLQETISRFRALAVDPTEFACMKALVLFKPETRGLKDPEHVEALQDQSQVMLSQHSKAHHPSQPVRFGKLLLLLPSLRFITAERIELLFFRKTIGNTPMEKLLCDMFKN
DAX1 inh-1 = DAX1 (NR0B1) inhibitors, primary screen, cell-based, HEK293, Gal4-DAX1, luciferase luminescence; AID 504766, 2011; HEK293 Gal4-DAX1 luciferase reporter; inhibition, % at 6.75 µM; 0.99% of 340,000 active;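 active means inhibition above the mean over all tested compounds plus 3 SD, cut at about 4.2% in these data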;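 further: 0% = DAX1-transfected cells with DMSO and 100% = empty-vector control cells with DMSO; inhibition shows as a rise in luminescence from relieved DAX1 repression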
GASC-1 inh = inhibitors of GASC-1 histone demethylase, primary screen, biochemical, fluorescence, DELFIA europium; Lysine-specific demethylase 4C (Homo sapiens), Q9H3R0; GST-JMJD2C(1-420) H3K9me3 demethylation; inhibition, % at 2.35 µM; 0.069% of 330,000 active; AID 2099, 2009;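 active means more than half of a compound's replicate wells show inhibition beyond 50%, single wells judged on their own value; inconclusive means some, but no more than half, of replicates pass 50% inhibition; inactive means no replicate passes 50% inhibition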;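 further: signal counts dimethyl H3K9 product captured on neutravidin plate; 0% = median of DMSO wells and 100% = 0.3 times that DMSO median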
NR2E3 ag-2 = inhibitors of NR2E3-RetCOR corepressor binding, primary screen, NR2E3 agonist project, biochemical, TR-FRET, GST-NR2E3, biotin-RetCOR | AID 2300, 2010 | 0.12% of 320,000 active | inhibition of corepressor binding, % at 4.78 µM | Photoreceptor-specific nuclear receptor (Homo sapiens), Q9Y5X4 | 1536-well;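 active means percent inhibition above the cutoff of mean plus 3 SD of all tested compounds, set per screening campaign, cut at about 20% in these data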;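 further: 0% = DMSO wells and 100% = biotin wells as full block of FRET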
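System: GST-NR2E3 and biotin-RetCOR proteins; probe or stimulus: 7 nM biotin-RetCOR; doses: compound at 4.8 µM, single dose; schedule: Compound–protein incubation for 5 h at 4 °C; detection: time-resolved FRET; read-out: percent inhibition; controls: biotin wells as high control, 0.6% DMSO wells as low control; format: 1536-well plates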
DAX1 inh-2 = DAX1 (NR0B1) inhibitors on StAR promoter, primary screen, cell-based, luminescence, SF-1 (NR5A1), full-length DAX-1. HEK293T StAR-luciferase reporter, SF-1/DAX-1 repression relief. inhibition, % at 6.8 µM. 1.1% of 370,000 active. AID 652010, 2013;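 active means inhibition above the mean over all tested compounds plus 3 SD, cut at about 3.6% in these data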;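 further: 0% = DAX-1 cells with DMSO and 100% = cells lacking DAX-1 with DMSO; higher inhibition means more luminescence from relief of DAX-1 repression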
SMARCA2 act = SMARCA2 (BRM) function activators, primary screen, cell-based, luminescence, high throughput | MG213 cells, MMTV-luciferase reporter, dexamethasone, overnight | activation, % at 9.1 µM | 1% of 370,000 active | AID 652017, 2013; in the data active means activation above about 7.8%;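 further: 0% = vehicle wells and 100% = reference activator wells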
NR2E3 ag confirm = NR2E3 agonist confirmation in cells, cell-based, luminescence, CHO-S two-hybrid; shares compounds with NR2E3 ag-1; CHO-S mammalian two-hybrid NR2E3-NCOR, luciferase luminescence; inhibition, % at 3.98 µM; 51% of 2,300 active;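 active means average inhibition above a cutoff equal to the mean inhibition of all tested compounds plus one SD, cut at about 70% in these data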;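 further: 0% = DMSO in NR2E3 cells and 100% = DMSO in cells lacking NR2E3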
VP16 counter = GAL4-VP16 reporter modulators, confirmation, counter-screen for NR2E3 agonist project, cell-based, luminescence, CHO-S, high throughput; shares compounds with NR2E3 ag-1; CHO-S GAL4-VP16 luciferase reporter; inhibition, % at 3.98 µM; 29% of 2,300 active;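 active means mean inhibition above a cutoff equal to the average over all tested compounds plus one standard deviation, cut at about 70% in these data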;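 further: luciferase from a UAS reporter driven by GAL4-VP16 transactivation; 0% = DMSO with VP16-transfected cells and 100% = DMSO with cells lacking VP16; higher means less reporter light so more repression of VP16 activity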
The depositor's hits bear a star; ? = inconclusive; / = not tested or not shown.

SMILES | NR2E3 ag-1 | DAX1 inh-1 | GASC-1 inh | NR2E3 ag-2 | DAX1 inh-2 | SMARCA2 act | NR2E3 ag confirm | VP16 counter
COc1ccccc1/C=C/CN1CCC(n2nccc2NC(=O)CCc2ccccc2)CC1 | 65.3 | -2.7 | 1.2 | -4.1 | -0.7 | -3.8 | 55.5 | 51.1
Cc1cc(C(=O)NC2CCCc3c2cnn3-c2cccc(C)c2C)n(C)n1 (stereo not given) | 109.7* | -2.5 | 2.3 | -1.5 | -8.9 | -2.8 | 98.0* | 90.8*
NC(=O)c1c(-c2ccc(Cl)cc2Cl)csc1NC(=O)Cc1ccccc1 | 56.0 | -4.0 | 7.2 | -2.7 | -2.9 | -2.9 | 64.2 | 61.5
CN(Cc1ccc(Cl)c(Cl)c1)C(=O)c1cccc(S(=O)(=O)N2CCN(Cc3ccccc3)CC2)c1 | 58.7 | -1.5 | 3.4 | -4.7 | -4.4 | -4.9 | 63.3 | 52.2
COc1ccc(Cl)cc1NC(=S)NNC(=O)C1(C)CC1(Cl)Cl (stereo not given) | 49.0 | -0.1 | 13.8 | 1.1 | 0.4 | -0.1 | -14.6 | -7.8
Clc1ccc(SCc2cc(N3CCOCC3)nc(-c3ccccn3)n2)cc1 | 94.5* | -3.1 | -1.0 | 0.4 | -2.0 | -2.9 | 57.6 | 42.8
O=C(CN1C(=O)c2ccccc2S1(=O)=O)c1ccc2c(c1)OCCO2 | 69.1 | -9.6 | 2.2 | 1.6 | -2.6 | -12.0 | 84.8* | 66.4
O=C(OCC12CC3CC(CC(C3)C1)C2)c1ccc(NCc2cc(O)ccc2O)cc1 | 73.6* | -3.0 | / | / | -3.4 | -10.8 | 66.6 | 4.6
CS(=O)(=O)c1ccc2nc(NC(=O)c3ccccc3)sc2c1 | -111.2 | 2.7 | 3.9 | -0.5 | 0.7 | 0.3 | / | /
Nc1nc(=S)c2ncn(C3OC(CO)C(O)C3O)c2[nH]1 (stereo not given) | 57.2 | -0.1 | 10.8 | 3.6 | 0.0 | -2.0 | 37.0 | 5.0
NC(=S)NN=Cc1nccc2c(C(F)(F)C(F)(F)C(F)(F)F)cccc12 | 86.8* | -4.6 | / | / | -6.5 | -5.9 | -5.6 | 26.1
CC(=O)c1cccc(NC(=O)c2ccc(OC3CSC3)cc2)c1 | -6.9 | -1.2 | -1.5 | -2.3 | 0.1 | 4.3 | / | /
CC(C)NC(=O)C1CCN(C2CCN(C(=O)c3cc4c(s3)CCCCC4)CC2)CC1 | 12.7 | -3.3 | -5.4 | 3.0 | -0.7 | -3.0 | / | /
CCn1cc(CN(C)S(=O)(=O)c2ccc3ccccc3c2)c(C)n1 | 66.2 | -2.6 | -7.3 | 1.5 | -2.6 | -6.7 | 87.8* | 70.8*
Cc1ccc(S(=O)(=O)n2ccc3c(OCCOCCNCc4ccc(F)cc4)cccc32)cc1 | 63.0 | -0.5 | 6.5 | -1.5 | -0.9 | -6.2 | 34.1 | 40.4
O=C(NC(=O)N1CCN(c2cccc(Cl)c2)CC1)c1ccc(Cl)cc1 | 79.9* | -0.7 | -10.3 | 0.4 | 3.4 | 0.5 | 95.2* | 54.4
Cc1ccc(/C=C2\SC(=S)N(CCCC(=O)Nc3ccccn3)C2=O)cc1 | 66.7 | -3.5 | 7.7 | 2.5 | -4.1 | -8.8 | 59.0 | 92.9*
CN1CCN(C(=O)C[C@@H]2C[C@H]3c4cc(NC(=O)c5cccnc5)ccc4O[C@H]3[C@H](CO)O2)CC1 | -34.5 | 0.8 | / | / | 0.6 | -4.9 | / | /
C=C1C(=O)OC2C=C(CO)C3OC3C3OC3(C)CC(OC(=O)/C(=C/C)COC(C)=O)C12 (stereo not given) | 85.8* | -5.2 | / | / | -4.6 | -11.3 | 30.3 | 20.6
COCCOC(=O)c1[nH]c2c(c1C)C(=O)CC(c1cc(OC)c(OC)c(OC)c1)C2 (stereo not given) | 14.7 | -3.1 | 1.6 | -4.4 | -1.5 | -4.6 | / | /
Cc1ccc(NS(=O)(=O)c2ccc(-c3coc(C)n3)cc2)c(Br)c1 | 56.8 | 1.3 | -12.4 | -3.6 | -0.2 | -2.1 | 59.7 | 43.2
